Compounds with a hit are over-represented: about 4.7% of the library has one in this group of screens.
RGS4 block: human RGS4 inhibition; P49798; HEK293 M3R/RGS4 inducible, Fluo-4 calcium flux; stronger effect = higher value; triggered by carbachol at its EC20; B-score at 10 µM; 310,000 compounds, 0.45% hits; AID 463165;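 active = B-score, a plate-corrected calcium signal, over three deviations above library mean, with baseline fluorescence within five deviations of library mean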;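 note: RGS4 expression induced by doxycycline in cells with stable M3 receptor; B-score is computed from the integrated fluorescence ratio over baseline after carbachol; higher B-score means a larger calcium signal and so more RGS4 inhibition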
Target sequence (P49798 whole entry, looked up): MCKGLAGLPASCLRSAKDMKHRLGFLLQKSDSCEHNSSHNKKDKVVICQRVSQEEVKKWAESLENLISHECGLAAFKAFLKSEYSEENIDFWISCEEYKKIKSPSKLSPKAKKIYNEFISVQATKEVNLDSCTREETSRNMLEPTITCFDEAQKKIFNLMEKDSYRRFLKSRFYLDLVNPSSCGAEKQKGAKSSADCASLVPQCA
MrgX1 antag: human MrgX1 receptor antagonism, primary screen; Q96LB2; MRGX1-HEK293 calcium flux, Fluo-4, BAM8-22 antagonism; stronger effect = lower value; B-score at 10 µM; 310,000 compounds, 1.3% hits; AID 588676;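 active = calcium-response B-score plate-corrected more than 3 library SD below zero, starting fluorescence within 5 deviations, no agonist response on first addition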;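 note: peak minus trough fluorescence over baseline after final BAM8-22 challenge near maximal dose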
Target sequence (Q96LB2 whole entry, looked up): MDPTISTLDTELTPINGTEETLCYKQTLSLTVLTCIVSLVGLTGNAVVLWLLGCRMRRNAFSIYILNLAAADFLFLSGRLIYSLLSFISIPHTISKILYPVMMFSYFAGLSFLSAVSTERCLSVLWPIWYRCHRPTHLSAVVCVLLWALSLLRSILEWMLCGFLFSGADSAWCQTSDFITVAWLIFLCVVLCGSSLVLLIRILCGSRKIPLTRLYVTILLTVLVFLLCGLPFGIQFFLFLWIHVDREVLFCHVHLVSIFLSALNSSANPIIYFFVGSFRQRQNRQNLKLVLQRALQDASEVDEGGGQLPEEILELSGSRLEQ
RGS4 pot: potentiators or activators of RGS4 | 310,000 compounds, 0.92% hits | B-score at 10 µM | AID 463111 | HEK293 M3R/inducible RGS4, carbachol calcium flux Fluo4; stronger effect = lower value;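 active = B-score of the integrated calcium signal more than 4 SD below the library mean, with starting fluorescence not abnormally high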;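 note: negative B-score means reduced calcium response which marks RGS4 activation or potentiation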
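test system = HEK293 cells with stable M3R and inducible RGS4 | schedule = recording 10 s baseline at 1 Hz, 100 s post-agonist | technique = Fluo4-AM (2 µM) calcium-flux fluorescence, kinetic read | measure = Agonist-evoked peak-minus-minimum fluorescence over baseline, integrated ratio, B score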
Cl transport mod: modulates chloride dependent transport by human KCC2. Q9H2X9. KCC2 cells, thallium flux FluoZin-2 fluorescence. B-score of Tl+ flux slope (higher = more flux/activation; lower = inhibition) at 10 µM. 190,000 compounds, 2.2% hits;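 active = thallium flux slope and its plate-corrected score both differing from the plate sample mean at a set confidence after two filtering rounds, in either direction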;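 note: slope of fluorescence scaled to starting intensity during 10 to 20 s after thallium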
MrgX1 allo act: human MrgX1 positive allosteric modulation, primary screen; MrgX1-HEK293, Fluo-4 calcium flux, FDSS; stronger effect = higher value; B-score at 10 µM; 310,000 compounds, 0.63% hits;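 active = plate-corrected calcium response at least 3 library SD above typical, normal starting fluorescence, not activating the receptor alone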;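 note: compound read alongside a low EC10 to EC30 dose of BAM8-22 agonist; peak minus trough fluorescence over baseline measured at the second addition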
MrgX1 ag: activates human MrgX1 receptor signaling | MrgX1-HEK293 cells, Fluo-4 calcium fluorescence, agonist mode; stronger effect = higher value | B-score at 10 µM | 310,000 compounds, 0.44% hits | AID 588627;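 active = calcium response B-score plate-corrected fluorescence ratio at least 3 library SD, with starting fluorescence B-score inside 5 SD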
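System: HEK293 cells stably expressing human MrgX1 receptor; Dosing: test compound in the initial addition of three; Schedule: overnight plating, then 30 min 37 °C plus 30 min room-temperature dye loading; Detection: kinetic calcium dye fluorescence, Fluo-4 NW; Controls: per-plate positive and negative controls for Z′ factor.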
KCC2 sec1: KCC2 (human) modulation, secondary assay; shares compounds with Cl transport mod; HEK293-KCC2, thallium flux, FluoZin2 fluorescence; stronger effect = higher value; normalised thallium flux (F/F0 slope) at 10 µM; 3,700 compounds, 15% hits; AID 1713;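 active = thallium flux slope above the same plate's solvent-only control mean plus 3 SD; inconclusive = the two replicate wells disagree; inactive = no significant difference from solvent-only control wells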
KCC2 bumet counter: thallium flux persisting under bumetanide in KCC2 cells, counter-screen secondary assay. 3,700 compounds, 49% hits. HEK293-KCC2 + bumetanide/ouabain, thallium flux FluoZin2; stronger effect = higher value. normalized thallium flux at 10 µM. AID 1714. shares compounds with Cl transport mod;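 active = thallium entry rate above the same plate's blocked-transporter control wells by more than 3 SD; inconclusive = the two repeat wells disagree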;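 note: raw slope of fluorescence over initial fluorescence between 10 and 20 s after thallium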
KCC2 secondary2: confirmation of human KCC2 transport modulators | HEK293-KCC2, thallium flux FluoZin2 fluorescence; actives lie on both sides; F/F0 rise rate, 10–20 s post-thallium | normalized thallium flux at 10 µM | 3,700 compounds, 23% hits | AID 1715 | shares compounds with Cl transport mod;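 active = thallium flux slope more than 3 SD above or below the plate's solvent-only control mean, mostly below; inconclusive = the two repeat wells disagreed; inactive = no significant shift from solvent-only controls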;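 note: raw slope with 0.1% DMSO as baseline and bumetanide as block control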
HEK counter1: counter-screen for KCC2 modulators: effect in parental HEK293 cells; AID 1716; shares compounds with Cl transport mod; 3,700 compounds, 46% hits; thallium flux FluoZin2, ouabain; baseline-ratio fluorescence slope, 10–20 s after thallium; thallium flux rate (normalised fluorescence) at 10 µM;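 active = thallium flux rate significantly above the same plate's solvent-only control wells, beyond their mean plus 3 SD; inconclusive = the two replicate wells gave conflicting results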
KCC2 retest ouab: confirmation of human KCC2 modulators with ouabain; shares compounds with Cl transport mod; HEK293-KCC2, thallium flux FluoZin2 fluorescence; bidirectional: low = inhibitor, high = activator; raw Tl+ flux slope (below DMSO = inhibition, above = activation) at 10 µM; 3,700 compounds, 48% hits; AID 1717;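 active = thallium flux slope beyond 3 SD from same-plate DMSO control mean in most replicates, usually higher, sometimes lower; inconclusive = repeat tests gave conflicting results; inactive = no significant difference from controls in most replicates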;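 note: slope of initial-normalized fluorescence between seconds 10 and 20 after thallium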
HEK counter2: counter-screen for KCC2 modulators: effect in parental HEK293 cells; shares compounds with Cl transport mod; thallium flux FluoZin-2 fluorescence slope; thallium flux slope at 10 µM; 3,700 compounds, 33% hits;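 active = thallium flux slope above the same plate's solvent-control mean plus 3 SD in both duplicate wells; inconclusive = duplicate wells that disagreed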;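 note: run without ouabain in cells lacking the KCC2 cotransporter; slope of fluorescence scaled to its starting value between 10 and 20 s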
* = called active by the depositor; i = inactive; ? = inconclusive; nt = no result given.

SMILES	RGS4 block	MrgX1 antag	RGS4 pot	Cl transport mod	MrgX1 allo act	MrgX1 ag	KCC2 sec1	KCC2 bumet counter	KCC2 secondary2	HEK counter1	KCC2 retest ouab	HEK counter2
Cc1ccc(-c2csc(Cc3nc(-c4cc5ccccc5oc4=O)cs3)n2)cc1	i	i	-7*	nt	i	i	0.017	0.0051	0.029	0.007	0.016	0.0097
Cc1[nH]c(=O)[nH]c(=O)c1S(=O)(=O)Nc1ccc(Br)cc1F	i	i	i	nt	i	i	nt	nt	nt	nt	nt	nt
CN(CC(=O)Nc1ccccc1Br)C(=O)CCSc1ccc(F)cc1	i	i	i	nt	i	i	nt	nt	nt	nt	nt	nt
COc1cc2c3c(c1)c(N=NC(N)=S)c(O)n3C(C)(C)C=C2C	i	i	i	21*	i	i	?	0.026*	0.037	0.017*	?	0.014*
O=C(CN1C(=O)NC2(CCCC2)C1=O)N1CCN(Cc2ccccc2)CC1	i	i	i	nt	i	i	nt	nt	nt	nt	nt	nt
COc1ccccc1/C=C/C=N/n1c(-c2ccccc2)n[nH]c1=S	i	i	i	0.48	i	i	nt	nt	nt	nt	nt	nt
O=S(=O)(NC1CCCC1)c1cccc(S(=O)(=O)N2CCC(n3nnc4ccccc43)CC2)c1	i	i	i	nt	i	i	0.018	0.0048	?	0.0067	0.013	0.01
O=C(Cn1nc(C(=O)O)c2ccccc2c1=O)Nc1ccccc1C(F)(F)F	i	i	i	nt	i	i	nt	nt	nt	nt	nt	nt
O=C(O)c1ccc(NC(=S)NC(=O)c2cccc(COc3ccccc3)c2)cc1	i	i	i	-3.7*	i	i	0.0083	?	0.034	0.004	?	0.011
N#Cc1ccsc1NC(=O)c1ccc(Cl)c([N+](=O)[O-])c1	i	-4.9*	i	-5.3*	i	i	0.0074	0.0048	0.022*	0.0069	?	0.0092
CC1CCN(C(=O)CSc2ccc(-c3ccccc3)nn2)CC1	i	i	i	-3.2*	i	i	?	0.0067	0.031	0.0075	0.016*	0.011
CC(C)N(C(C)C)S(=O)(=O)c1ccc(NC(=O)c2cnccn2)cc1	i	i	i	nt	i	i	nt	nt	nt	nt	nt	nt
O=C(O)/C=C/c1cn(Cc2ccccc2Cl)nc1-c1ccccc1	i	i	i	-5.1*	i	i	0.0066	0.0044	0.024*	0.0073	0.011*	0.01
C[C@@H]1CC[C@H]2C(=O)N3[C@@H](CC[C@@H](C)[C@@H]3c3ccc(Br)cc3)C(=O)N2[C@H]1c1ccc(Br)cc1	i	i	i	5.3*	i	i	0.0069	0.0053	0.028	0.0078	0.018	0.011
CC(NC(=O)c1ccco1)C(=O)OCc1cccc(Cl)c1 (configuration not stated)	i	i	i	6.1*	i	i	0.0099	0.0057	0.035	0.0064	0.02	0.01
O=C(Cn1cc(/C=C\[N+](=O)[O-])c2ccccc21)Nc1ccccc1	i	i	i	0.51	i	i	nt	nt	nt	nt	nt	nt
O=C(COc1coc(CN2CCN(c3ccc(F)cc3)CC2)cc1=O)NCC1CCCO1 (configuration not stated)	i	i	i	nt	i	i	nt	nt	nt	nt	nt	nt
COC(=O)c1ccc(C(C(=O)NCc2ccccc2)N(Cc2cccs2)C(=O)c2cnccn2)cc1 (configuration not stated)	i	i	i	nt	i	i	0.0093	0.0059	0.033	0.0085	0.02	0.011
O=c1c2cc(Cl)ccc2[nH]c(=S)n1Cc1ccccn1	i	i	i	9.9*	i	i	0.0073	0.067*	0.047*	0.036*	0.054*	0.034*
Cc1noc(C)c1CSCC(=O)N(C)CC(=O)Nc1ccccc1Br	i	i	i	nt	i	i	nt	nt	nt	nt	nt	nt
Cc1ccc(C2=NC3(CCCC3)NC2=S)cc1	i	i	i	5.6*	i	i	0.011	0.019*	0.03	0.011*	0.024	?
Cc1cccc(COc2ccccc2C(=O)OCC(=O)N(C)c2c(N)n(Cc3ccccc3)c(=O)[nH]c2=O)c1	i	i	i	nt	i	i	nt	nt	nt	nt	nt	nt
N#CC1(NC(=O)CN2c3cccc4cccc(c34)S2(=O)=O)CCCCC1	i	i	i	nt	i	i	nt	nt	nt	nt	nt	nt
Cc1cc(Cl)ccc1Oc1ccccc1C(=O)CC#N	i	i	i	-5.5*	i	i	0.0064	0.0048	?	0.0065	?	0.0093
O=C(CN(CCc1ccccc1)C(=O)c1csnn1)NCc1ccc(F)cc1	i	i	i	nt	i	i	nt	nt	nt	nt	nt	nt
O=C(NNC(=O)c1cc2ccccc2o1)c1ccc(Cl)cc1	i	i	i	8.7*	i	i	0.01	0.024*	0.033	0.011*	?	0.012*
Cc1ccc2c(CN(C)Cc3cccc(Cl)c3)cc(=O)oc2c1C	i	i	i	nt	i	i	nt	nt	nt	nt	nt	nt
Cc1cccc(C(=O)NC(=S)Nc2ccc(S(=O)(=O)N(C)c3ccccc3)cc2)c1	i	i	i	2.5*	i	i	0.0083	0.014*	0.03	0.0077	0.026*	0.012*

Compound activity deposited in PubChem BioAssay by several laboratories.
